Measured values from article PMC6791425 (Oncoimmunology, 2019).

Legend:
[1] = molecular target: PSMA expressed on LNCaP cells (Homo sapiens, UniProt Q04609); assay: competitive cell-binding assay with PSMA-positive LNCaP cells
[2] = biodistribution analysis in LNCaP tumor-bearing mice; format: in vivo, NMRI nu/nu mice; details: high molar activity, approximately 10 MBq
Summary of the method: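 Mice bearing LNCaP tumours (100–500 mm3) were injected with approximately 10 MBq of the 68Ga-labelled test compound, giving groups at high molar activity (low peptide amount) and low molar activity (high peptide amount). Organ distribution was determined in three mice per condition. Labelling was done at pH 4.2, 98°C, for 10 min in HEPES.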

PSMA expressed on LNCaP cells, sequence (Q04609 whole entry): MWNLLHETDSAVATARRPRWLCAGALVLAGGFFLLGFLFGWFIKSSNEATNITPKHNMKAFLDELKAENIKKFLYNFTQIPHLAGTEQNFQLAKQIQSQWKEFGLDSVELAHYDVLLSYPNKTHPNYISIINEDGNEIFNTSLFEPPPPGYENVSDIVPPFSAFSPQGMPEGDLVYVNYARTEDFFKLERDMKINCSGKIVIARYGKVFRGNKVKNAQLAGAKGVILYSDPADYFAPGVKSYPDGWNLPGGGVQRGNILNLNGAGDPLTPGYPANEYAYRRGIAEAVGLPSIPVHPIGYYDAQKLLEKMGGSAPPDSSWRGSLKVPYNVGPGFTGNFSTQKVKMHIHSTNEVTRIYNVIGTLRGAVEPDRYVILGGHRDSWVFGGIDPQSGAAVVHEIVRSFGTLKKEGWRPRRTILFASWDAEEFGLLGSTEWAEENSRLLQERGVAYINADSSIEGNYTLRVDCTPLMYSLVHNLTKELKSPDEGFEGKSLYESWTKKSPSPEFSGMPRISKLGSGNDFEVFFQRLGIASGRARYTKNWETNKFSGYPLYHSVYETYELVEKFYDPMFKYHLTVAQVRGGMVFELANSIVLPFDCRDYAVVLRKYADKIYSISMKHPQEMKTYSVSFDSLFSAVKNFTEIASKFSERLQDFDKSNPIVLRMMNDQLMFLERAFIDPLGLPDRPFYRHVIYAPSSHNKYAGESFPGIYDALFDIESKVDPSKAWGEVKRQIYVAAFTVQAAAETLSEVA

| IC50 [1] [nM] | Tumor ([2]; LNCaP tumor) | Adrenals [2] | BAT [2] | Blood [2] | Brain [2] | Femur [2] | Heart [2] | Kidneys [2] | Liver [2] | Lung [2] | Muscle [2] | Pancreas [2] | Ratio tumor/muscle [2] | Skin [2] | Spleen [2] | Subm. gl. [2] | Testes [2] | WAT [2] | SMILES |
| --- | --- | --- | --- | --- | --- | --- | --- | --- | --- | --- | --- | --- | --- | --- | --- | --- | --- | --- | --- |
| 14.8 ± 1.2 |  |  |  |  |  |  |  |  |  |  |  |  |  |  |  |  |  |  | O=C(O)CCc1ccc(O)c(CN(CCN(CC(=O)O)Cc2cc(CCC(=O)NCCCCCC(=O)NCCCC[C@H](NC(=O)N[C@@H](CCC(=O)O)C(=O)O)C(=O)O)ccc2O)CC(=O)O)c1 [PSMA-11] |
|  | 2.99 SUV (g/g) | 3.11 SUV (g/g) | 0.10 SUV (g/g) | 0.06 SUV (g/g) | 0.01 SUV (g/g) | 0.04 SUV (g/g) | 0.09 SUV (g/g) | 50.79 SUV (g/g) | 0.11 SUV (g/g) | 0.45 SUV (g/g) | 0.04 SUV (g/g) | 0.29 SUV (g/g) | 70.87 | 0.09 SUV (g/g) | 1.53 SUV (g/g) | 0.29 SUV (g/g) | 0.22 SUV (g/g) | 0.33 SUV (g/g) | O=C([O-])CN(CCN(CC(=O)[O-])Cc1cc(CCC(=O)NCCCCCC(=O)NCCCC[C@H](NC(=O)N[C@@H](CCC(=O)O)C(=O)O)C(=O)O)ccc1[O-])Cc1cc(CCC(=O)O)ccc1[O-].[68Ga+3].[OH3+] [[^68Ga]Ga-PSMA-11] |
